Experimental data taken from ChEMBL document CHEMBL1136857, “1-Malonyl-1,4-dihydropyridine as a novel carrier for specific delivery of drugs to the brain” (Bioorg Med Chem, 2009).

Assays:
[1] = Chemical stability in ferricyanide solution assessed as rate of oxidation by UV spectroscopy; assay type: physicochemical
[2] = Chemical stability in 30% hydrogen peroxide assessed as rate of oxidation by UV spectroscopy; assay type: physicochemical
[3] = Stability in phosphate buffer at pH 7.4 after 4 days by HPLC; assay type: physicochemical
How it was run: (§1)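 Dihydropyridine carrier at 2 × 10^-1 mmol in 0.2 M phosphate buffer (pH 7.4 or 5.8) at room temperature (32 °C), followed for 4 days by HPLC for the parent and its oxidation or degradation products. Pseudo-first-order disappearance constant from linear regression of ln peak area against time; t1/2 calculated; n = 4.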

[4] = Stability in phosphate buffer at pH 5.8 after 4 days by HPLC; assay type: physicochemical; how it was run: as §1
[5] = Stability in mouse plasma assessed as rate of oxidation by HPLC; assay type: ADME, cell-free
How it was run: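 Heparinized mouse blood spun 4000 rpm for 20 min; plasma diluted to 80% with phosphate buffer (0.11 mol, pH 7.4) and prewarmed at 37 °C. Methanolic dihydro compound added; kept at 37 °C. Aliquots at 1, 2, 4, 8, 16, 32 and 64 min quenched in ice-cold methanol, frozen at −80 °C, centrifuged, filtered and run on HPLC. K_disapp and t1/2 from linear regression of ln peak area vs time; n = 4.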

[6] = Stability in Swiss-Webster mouse brain homogenate assessed as rate of oxidation by HPLC; assay type: ADME, tissue-based
How it was run: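 Brains from ten adult male Swiss-Webster mice were washed in ice-cold saline and homogenized in ice-cold isotonic phosphate buffer (0.2 mol, pH 7.4) to give 20% homogenate, then prewarmed 5 min at 37 °C. Methanolic dihydro compound added; held at 37 °C. Samples taken at 1–64 min into ice-cold methanol, frozen at −80 °C, then analysed by HPLC. Pseudo-first-order K and t1/2 from ln peak area vs time; n = 4.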

Mus musculus [7] = assay: Antidepressant activity against Swiss-Webster mouse assessed as reduction in duration of immobility at 10 mg/kg, ip after 1 hr by tail suspension behavioral despair test relative to control; assay type: functional; parameters: scale not given: the % may be the effect or the level left; settings: route intraperitoneal
How it was run: (§2)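 Mice dosed ip at 10 mg/kg in 0.5% w/v CMC in water (0.5 mL per 100 g body weight); controls got CMC alone; imipramine 10 mg/kg as reference. One hour later mice were hung by the tail from a shelf edge 80 cm above the floor, taped about 1 cm from the tail tip. Immobility (passive, completely motionless hanging) timed over 6 min; mean ± S.E.M., % deviation from control.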

Mus musculus [8] = assay: Antidepressant activity against Swiss-Webster mouse at 10 mg/kg, ip after 1 hr by tail suspension behavioral despair test relative to imipramine; assay type: functional; settings: route intraperitoneal; how it was run: as §2
Brain = assay: Drug level in Sprague-Dawley rat brain at 20 mg/kg, iv; assay type: ADME, organism-based; parameters: dose 20 mg/kg, route intravenous; settings: in vivo
How it was run: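 Male Sprague-Dawley rats received a freshly prepared DMF solution (25 mg/mL) via the external jugular vein at 20 mg/kg. Animals sacrificed at 10, 20 and 45 min. Whole brain homogenized in water plus 5% DMF in acetonitrile, then centrifuged; blood precipitated in acetonitrile. Supernatants filtered and the quaternary acid quantified by HPLC against recovery spikes of quaternary salt into blank rat brain and blood.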

SMILES	half-life [1]	half-life [2]	half-life [3]	half-life [4]	half-life [5]	half-life [6]	Activity (Mus musculus [7])	Activity (Mus musculus [8])	Drug uptake (Brain)
CCOC(=O)C(C(=O)O)N1C=CCC(C(=O)N/N=C/c2ccc(OC)cc2)=C1 (stereo not given)	2.1 min	3.35 min	260 min	196 min	21.8 min	10.1 min	–	–	–
CCOC(=O)C(C(=O)O)[n+]1ccc(C(=O)N/N=C/c2ccccc2Cl)cc1.[Br-] (stereo not given)	–	–	–	–	–	–	31.42%	79.6%	–
CN(C)CCCN1c2ccccc2CCc2ccccc21 [IMIPRAMINE]	–	–	–	–	–	–	45.14%	–	–
CN(C)c1ccc(/C=N/NC(=O)C2C=CN(C(C(=O)O)C(=O)O)C=C2)cc1	1.14 min	3.15 min	248 min	169 min	18.9 min	9.58 min	54.95%	–	29.17 µg/g
CN(C)c1ccc(/C=N/NC(=O)c2cc[n+](C(C(=O)O)C(=O)O)cc2)cc1.[Br-]	–	–	–	–	–	–	50.75%	–	–
CCOC(=O)C(C(=O)O)N1C=CCC(C(=O)N/N=C/c2ccccc2O)=C1 (stereo not given)	2.17 min	3.85 min	–	–	–	–	64.55%	–	–
CCOC(=O)C(C(=O)O)N1C=CC(C(=O)N/N=C/c2ccccc2O)C=C1 (stereo not given)	2.48 min	4.08 min	–	–	–	–	36.7%	92.8%	–
CN1C=CC(C(=O)N/N=C/c2ccccc2Cl)C=C1	3.3 min	6.3 min	–	–	–	–	–	–	–
CCOC(=O)C(C(=O)O)N1C=CC(C(=O)N/N=C/c2ccccc2Cl)C=C1 (stereo not given)	3.01 min	5.3 min	402 min	252 min	23.3 min	10.7 min	40.9%	86.7%	23.23 µg/g
CCOC(=O)C(C(=O)O)[n+]1cccc(C(=O)N/N=C/c2ccccc2O)c1.[Br-] (stereo not given)	–	–	–	–	–	–	39.15%	90.2%	–
CCOC(=O)C(C(=O)O)[n+]1ccc(C(=O)N/N=C/c2ccccc2O)cc1.[Br-] (stereo not given)	–	–	–	–	–	–	30.34%	78.8%	–
